A selection: hits, their analogues and other compounds. The true share with any hit is near 3.7%.
procasp3 activ: activates human procaspase-3 | P42574 | recombinant procaspase-3 D3A, Ac-DEVD-pNA absorbance 405 nm | activation, % at 8.5 µM | 330,000 compounds, 0.11% hits;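 active = activation above the mean of all tested compounds plus 3 SD, cut at about 21% in these data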
Target sequence (P42574 whole entry D9A/D28A/D175A): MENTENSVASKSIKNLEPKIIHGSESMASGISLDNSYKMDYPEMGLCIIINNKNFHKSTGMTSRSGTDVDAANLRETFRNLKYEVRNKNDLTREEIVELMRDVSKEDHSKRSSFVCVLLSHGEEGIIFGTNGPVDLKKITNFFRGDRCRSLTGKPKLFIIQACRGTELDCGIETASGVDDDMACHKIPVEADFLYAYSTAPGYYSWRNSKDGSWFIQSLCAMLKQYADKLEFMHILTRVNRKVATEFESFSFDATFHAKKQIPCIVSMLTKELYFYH
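System: Procaspase-3 D3A mutant. Medium: Zinc-free 300 mM NaCl, 50 mM HEPES, 0.01% Triton X-100. Schedule: 1 h preincubation plus 2 h reaction at 25 °C. Measured by: 405 nm absorbance of p-nitroaniline, reads at 0 and 120 min. Read-out: percent activation relative to control range.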
MPTP inh: permeability transition pore inhibition; inhibition, % at 10 µM; 360,000 compounds, 1.4% hits; isolated mouse mitochondria, Ca2+ swelling absorbance, 30 min;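 active = inhibition of 50% or more, scaled per plate between neutral and stimulator controls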
NR3A LBD binder: modulators (binders) of human NR3A ligand-binding domain. Tm shift relative to glycine control, % at 25 µM. 340,000 compounds, 2.5% hits. AID 1259313. NR3A LBD differential scanning fluorimetry, Tm shift; 0% = protein alone, 100% = glycine-bound protein;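 active = melting temperature shift of at least 10% of the positive control shift, at one fixed dose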
aDG glyco up: alpha-DG glycosylation activation; Pro5-aDG cells, alpha-DG glycosylation AlphaScreen (IIH6); 0% Pro5, 100% B10-LARGE cell signal; 360,000 compounds, 0.22% hits; activation, % at 10 µM; AID 624168;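 active = activation of at least 8% versus controls, or a plate z-score of at least 8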;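 also: Pro5 are CHO cells carrying HIG-tagged alpha-DG that lacks glycosylation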
procasp7 counter: counter-screen for procaspase-3 activators: activators of human procaspase-7; P55210; recombinant procaspase-7, Ac-DEVD-pNA absorbance 405 nm; D23A/D198A/D206A triple mutant, cannot self-cleave; scale: DMSO 0, 5 µM enzyme 100; activation, % at 8.5 µM; 330,000 compounds, 0.093% hits; AID 463210;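 active = percent activation above the screen-wide mean plus 3 SD, cut at about 25% in these data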
Target sequence (P55210 whole entry D23A/D198A/D206A): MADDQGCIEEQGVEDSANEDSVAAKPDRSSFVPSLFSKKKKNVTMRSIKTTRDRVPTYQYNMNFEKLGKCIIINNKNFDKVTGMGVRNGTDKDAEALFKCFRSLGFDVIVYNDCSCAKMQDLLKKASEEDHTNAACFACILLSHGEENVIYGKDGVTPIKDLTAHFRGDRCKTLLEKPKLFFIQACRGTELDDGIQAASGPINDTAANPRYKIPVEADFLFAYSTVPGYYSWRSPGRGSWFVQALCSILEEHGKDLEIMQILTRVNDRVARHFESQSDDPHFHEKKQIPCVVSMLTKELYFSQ
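System: Uncleavable procaspase-7 mutant enzyme; Amount: 2 µM procaspase-7 mutant as dispensed; Schedule: 1 h compound preincubation, 2 h substrate cleavage, 25 °C; Measured by: 405 nm absorbance of p-nitroaniline; Evaluation: percent activation from buffer-corrected 0–120 min absorbance change; Control set: low DMSO alone, high DMSO plus 5 µM PC-7.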
A number is an active result; – = inactive; · = no result shown.

SMILES | procasp3 activ | MPTP inh | NR3A LBD binder | aDG glyco up | procasp7 counter
COc1ccc(C)cc1S(=O)(=O)N(CC(=O)Nc1cccc([N+](=O)[O-])c1)c1ccc(C)c(C)c1 | – | – | 32.7 | – | –
Cc1[nH]n(-c2c(Cl)cc(Cl)cc2Cl)c(=O)c1C=Nc1ccc(S(=O)(=O)N2CCOCC2)cc1 | – | – | 11.5 | – | –
S=C(NCCN1CCOCC1)Nc1ccc(Cl)cc1Cl | – | – | 12 | – | –
COc1ccc(N/C(N)=N/c2nc(C)cc(C)n2)cc1 | · | – | · | – | ·
CCn1c2ccccc2c2cc(/C=N/NC(=O)c3ccncc3)ccc21 | – | – | – | – | –
Cc1ccc(OCC(O)CNS(=O)(=O)c2ccccc2C(=O)O)cc1 (configuration not stated) | – | – | 13 | – | –
CCOC(=O)C1=C(C)NC(C)=C(C(=O)OCC)C1/C=C/c1ccccc1 | – | – | – | – | –
COCCN(C(=O)COC(=O)C1CC1)c1c(N)n(Cc2ccccc2)c(=O)[nH]c1=O | – | – | – | – | –
CCc1nc2c(OCCOC)cccn2c1N(C)C(=O)Nc1ccccc1OC | · | – | · | – | ·
O=[N+]([O-])c1ccc(Nc2ccccc2F)nc1 | – | – | 27 | – | –
COc1cc(C(=O)NC(=S)Nc2ccc3c(c2)OCO3)cc(OC)c1OC | – | – | – | – | –
CCCCn1c(SCC(=O)NC2CC2)nc2ccccc2c1=O | – | – | – | – | –
Cc1ccccc1CN1CCNC(=O)C1CC(=O)NCCN1CCCCC1=O (configuration not stated) | – | – | 11 | – | –
CCOC(=O)C1=CCN(S(=O)(=O)c2ccccc2C)C1c1ccc(Cl)cc1 (configuration not stated) | · | – | · | – | ·
CCOC(=O)C1C(C(C)=O)=C(c2ccccc2)c2ccccc2N1S(=O)(=O)C(F)(F)F (configuration not stated) | – | – | 11 | – | –
CCOC(=O)c1sc2ncn(/N=C/c3ccc(O)c(OC)c3)c(=O)c2c1C | – | – | – | – | –
Clc1ccc(Nc2ccc(Cl)nn2)cc1 | – | – | 24 | – | –
O=C(CN1CCN(C(=O)c2cccc(-n3cnnn3)c2)CC1)Nc1ccccc1Cl | – | – | – | – | –
COc1ccc(Cl)cc1Nc1nc(Cl)nc(NCCO)n1 | · | – | · | – | ·
Cc1ccc2oc(-c3ccc(NC(=O)c4ccc5c(c4)OCO5)cc3)nc2c1 | – | – | 22 | – | –
CCC(=O)Nc1ccc(NC(=O)c2oc3ccccc3c2C)cc1 | – | – | 28.9 | – | –
CCOC(=O)c1sc2nc(-c3cccnc3)ccc2c1N | – | – | 20 | – | –
CN(C)S(=O)(=O)n1cnc(C(CCO)c2ncn(S(=O)(=O)N(C)C)c2CCCO)c1 (configuration not stated) | – | – | – | – | –
Cc1ccc(NC(=O)c2ccc(NS(=O)(=O)c3c(C)noc3C)cc2)cc1C | – | – | 30 | – | –
CC(C1SC(=S)NC1=O)C1SC(=S)NC1=O (configuration not stated) | · | – | · | – | ·
SMILES | procasp3 activ | MPTP inh | NR3A LBD binder | aDG glyco up | procasp7 counter
CCOC(=O)c1sc(Nc2nc3c(OC)cccc3s2)nc1C | – | – | · | – | –
O=S(=O)(NCCS(=O)(=O)N1CCN(c2ccccc2)CC1)c1ccccc1 | – | – | – | – | –
Cc1ccc(C)c(OCCCNCc2ccccc2)c1 | – | – | – | – | –
CCNC(=O)C1(C)CCCN(C(=O)c2ccc(F)c(C)c2)C1 (configuration not stated) | · | – | · | – | ·
Fc1ccc(NC(=S)N2CCn3cccc3C2c2cccnc2)cc1 (configuration not stated) | – | – | – | – | –
COc1cc(NC(=O)Nc2ccc3c(c2)OCO3)cc(OC)c1OC | – | – | 26 | – | –
CN1CCN(CCC(=O)Nc2ccc(F)c(F)c2)CC1 | – | – | – | – | –
Cc1ccc(S(=O)(=O)c2c(N)n(/N=C/c3ccco3)c3nc4ccccc4nc23)cc1 | – | – | – | – | –
Cc1cc(S(=O)(=O)NCc2ccccc2)ccc1OCC(=O)Nc1cccc([N+](=O)[O-])c1 | – | – | 11.0 | – | –
Clc1ccc(C2=NN(c3ccccc3)C(c3ccco3)C2)cc1 (configuration not stated) | – | – | – | – | –
CCCc1cc(C(=O)Cc2ccc(C(=O)OCC)o2)c(O)cc1O | – | – | – | – | –
Nc1c(S(=O)(=O)c2ccccc2)c2nc3ccccc3nc2n1/N=C/c1ccco1 | – | – | 12.7 | – | –
CC(C)CCN(C(=O)c1ccc(Br)cc1)c1c(N)n(Cc2ccccc2)c(=O)[nH]c1=O | – | – | – | – | –
CN(C)CCCN(CCCN(C)C)C(=S)Nc1ccc(S(=O)(=O)N2CCOCC2)cc1 | – | – | – | – | –
C/C(=N\N=C(/N)SC1CC(=O)N(c2ccc(Cl)cc2)C1=O)c1cccs1 (configuration not stated) | – | – | 18.3 | – | –
CC(C)C[C@H]1CN(CCCC[C@@H]2CNC(=O)C(=O)N2CC2CCCCC2)C(=O)C(=O)N1Cc1ccccc1 | · | – | · | – | ·
CCOc1cc(/C=C(\C#N)c2nc3ccccc3[nH]2)ccc1OC(C)C(=O)O (configuration not stated) | – | – | – | – | –
CC#CC(=O)N1CCC(n2nccc2NC(=O)CCc2ccccc2)CC1 | · | – | · | – | ·
O=C(Nc1ccc(F)cc1)Nc1ccc(NC(=O)c2ccccc2O)cc1 | – | – | 32.5 | – | –
O=C(Nc1ccc(Oc2ccc(NC(=O)Nc3ccccc3Cl)cc2)cc1)Nc1ccccc1Cl | – | – | 21.8 | – | –
C=C(CCO)C1=CCN(S(=O)C(C)(C)C)[C@H]1CCO (some centres not stated) | · | – | – | – | ·
COC(=O)[C@H](Cc1ccccc1)NC(=O)NCC1CCCO1 (some centres not stated) | – | – | 14 | – | –
Fc1ccc(C2CCNCC2COc2ccc3c(c2)OCO3)cc1 (configuration not stated) | – | – | – | – | –
NNC(=O)C(=O)Nc1ccc(Cl)c(Cl)c1 | – | – | – | – | –
COCCn1c(=S)[nH]c2cc(C(=O)N3CCN(c4ccc(F)cc4)CC3)ccc2c1=O | – | – | – | – | –
C#CCOCCOCCOCCNc1nc(N2CCN(C(=O)CCCCCCCCCCNC(=O)[C@H]([C@@H](C)CC)n3cc(CCCCCN)nn3)CC2)nc(N2CCN(C(=O)CCCCCCCCCCNC(=O)[C@@H]([C@H](C)CC)n3cc(CCCCCN)nn3)CC2)n1 | – | · | · | · | –
Cc1nc(-c2ccccc2)nc2sc(C(=O)c3ccc(F)cc3)c(N)c12 | – | – | 15 | – | –
COc1cccc(-c2cc(C(=O)Nc3cccc(O)c3)no2)c1 | – | – | 24 | – | –

Screens as filed in PubChem BioAssay.
